This is an account of results in ChEMBL document CHEMBL1122311, “beta-Adrenergic antagonists with multiple pharmacophores: persistent blockade of receptors” (J Med Chem, 1983).

In experiment [1] the target is T1, Adrenergic receptor beta (Rattus norvegicus) (UniProt P18090+P10608+P26255). Briefly: % specific binding blocked by the compound fraction of 2.6(x10E-6) in beta adrenergic receptor from lung membranes, after serial wash. The experiment is classed as tissue-based. The essentials: (§1)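 Rat heart or lung membranes (ca. 500 or 150 μg protein) preincubated with compound 1 h at 30 °C, centrifuged, then washed five times (resuspend in buffer, 10 min at 30 °C, centrifuge). Residual specific (–)-[³H]dihydroalprenolol binding (5 nM, 20 min, 30 °C, 50 mM Tris/10 mM MgCl₂ pH 7.4; nonspecific defined with 10 μM (±)-alprenolol) compared with washed untreated membranes; percent inhibition, ≥2 experiments in triplicate.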

For experiment [2], the target named is T1, Adrenergic receptor beta (Rattus norvegicus). Briefly: % specific binding blocked by the compound fraction of 2.6(x10E-6) in beta adrenergic receptor from heart membranes, after serial wash. The essentials:
as §1

Experiment [3] has the same target. In words: % specific binding blocked by the compound fraction of 5.6(x10E-6) in beta adrenergic receptor from lung membranes, after serial wash. Type of experiment: tissue-based. The essentials:
as §1

Experiment [4] has the same target. In words: % specific binding blocked by the compound fraction of 5.6(x10E-6) in beta adrenergic receptor from heart membranes, after serial wash. A digest of the protocol: as §1
Experiment [5] has the same target. In words: % specific binding blocked by the compound fraction of 2.6 (1x10E- 5) in beta adrenergic receptor from heart membranes, after serial wash. The essentials: as §1
Experiment [6] has the same target. In words: % specific binding blocked by the compound fraction of 2.6 (1x10E- 5) in beta adrenergic receptor from lung membranes, after serial wash. Type of experiment: tissue-based. The essentials: as §1
Experiment [7] has the same target. Briefly: % specific binding blocked by the compound fraction of 5.6 (1x10E- 5) in beta adrenergic receptor from heart membranes, after serial wash. A digest of the protocol: as §1
For experiment [8] the target is unchanged. In words: % specific binding blocked by the compound fraction of 5.6 (1x10E- 5) in beta adrenergic receptor from lung membranes, after serial wash. Type of experiment: tissue-based. The essentials:
as §1

With `C=CCc1ccccc1OCC(O)CNC(C)COCC(C)OCC(C)OCC(C)N(CC(O)COc1ccccc1CC=C)CC(O)COc1ccccc1CC=C` (configuration not stated), the results for the Binding in experiment [1] and in experiment [2] were 68% and 26%, respectively.
With `C=CCc1ccccc1OCC(O)CNC(C)COC(C)COC(C)COCC(C)N` (configuration not stated), the Binding in experiment [3] is 0%; in experiment [1], 14%; in experiment [4], 0%; in experiment [2] it was 3.8%.
With `C=CCc1ccccc1OCC(O)CNC(C)COCC(C)OCC(C)OCC(C)NCC(O)COc1ccccc1CC=C` (configuration not stated), the Binding was 77% in experiment [1] and 42.5% in experiment [2].
Regarding `CC(N)COCC(C)OCC(C)OCC(C)N` (configuration not stated), the Binding in experiment [5], in experiment [6], in experiment [7] and in experiment [8] was 0% throughout.
